The test system of data set [1] is HL-60. Nature of the data set: Effect on Ca2+ mobilization in human wild type HL60 cells. Type of data set: functional, cell-based. The method in brief:
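Wild-type, non-transfected HL-60 cells, grown without G418, were run in the same Fluo-4 Ca2+ flux assay. Fluorescence was monitored every 5 s for 240 s at room temperature.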
In general terms: Calcium flux is commonly read through the fluorescence of an indicator in the cells.

In data set [2] the test system is HL-60. The data set can be described thus: Cytotoxicity against human wild type HL60 cells at 5 to 20 uM after 60 mins by CellTitre-Glo luminescent assay. The following applies: hl-60, 1 h. Type of data set: cell-based. The method in brief: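 Wild-type HL-60 cells at 3×10^4 cells/well were exposed to 5, 10 or 20 µM compound for 60 min at 37 °C in 5% CO2. Samples were equilibrated to room temperature for 30 min before the CellTiter-Glo luminescence read. Triplicate samples; the experiment was representative of two.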

Data set [3] deals with T1, N-formyl peptide receptor 3 (Homo sapiens, UniProt P25089).
T1 sequence (P25089 whole entry): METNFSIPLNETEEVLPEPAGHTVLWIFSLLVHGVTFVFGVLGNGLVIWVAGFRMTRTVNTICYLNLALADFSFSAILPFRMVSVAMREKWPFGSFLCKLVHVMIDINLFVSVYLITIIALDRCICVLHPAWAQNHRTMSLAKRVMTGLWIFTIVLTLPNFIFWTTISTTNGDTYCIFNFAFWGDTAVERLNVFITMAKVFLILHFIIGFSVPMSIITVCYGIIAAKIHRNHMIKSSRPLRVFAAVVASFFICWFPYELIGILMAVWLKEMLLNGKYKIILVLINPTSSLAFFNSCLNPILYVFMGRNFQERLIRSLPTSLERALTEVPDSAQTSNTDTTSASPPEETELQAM
Nature of the data set: Agonist activity at FPR3 (unknown origin) transfected in human HL60 cells assessed as induction of Ca2+ mobilization. Type of data set: cell-based, HL-60.

Data set [4] has as its target T2, fMet-Leu-Phe receptor (Homo sapiens, UniProt P21462).
T2 sequence (P21462 whole entry): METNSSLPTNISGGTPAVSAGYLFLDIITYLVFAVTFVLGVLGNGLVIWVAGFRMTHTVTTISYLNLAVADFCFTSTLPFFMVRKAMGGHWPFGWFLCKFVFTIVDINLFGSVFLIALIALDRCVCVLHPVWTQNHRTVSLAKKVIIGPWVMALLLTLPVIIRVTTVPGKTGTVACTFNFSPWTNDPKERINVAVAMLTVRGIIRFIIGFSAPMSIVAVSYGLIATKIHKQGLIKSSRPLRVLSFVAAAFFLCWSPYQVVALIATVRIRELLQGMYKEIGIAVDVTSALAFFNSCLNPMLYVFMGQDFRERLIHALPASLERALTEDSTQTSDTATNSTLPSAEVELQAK
The data set can be described thus: Agonist activity at FPR1 (unknown origin) transfected in human HL60 cells assessed as induction of Ca2+ mobilization. Type of data set: functional, cell-based, HL-60.

Data set [5] addresses T3, N-formyl peptide receptor 2 (Homo sapiens, UniProt P25090).
T3 sequence (P25090 whole entry): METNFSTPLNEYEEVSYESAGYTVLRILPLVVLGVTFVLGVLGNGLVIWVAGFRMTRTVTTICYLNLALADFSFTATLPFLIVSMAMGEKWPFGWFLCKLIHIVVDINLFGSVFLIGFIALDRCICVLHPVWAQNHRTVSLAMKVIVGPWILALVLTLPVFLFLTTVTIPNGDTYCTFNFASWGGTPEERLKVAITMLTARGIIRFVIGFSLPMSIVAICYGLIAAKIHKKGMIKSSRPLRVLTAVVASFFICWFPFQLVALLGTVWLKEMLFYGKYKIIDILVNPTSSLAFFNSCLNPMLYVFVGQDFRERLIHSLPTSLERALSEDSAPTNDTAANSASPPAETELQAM
Nature of the data set: Agonist activity at FPR2 (unknown origin) transfected in human HL60 cells assessed as induction of Ca2+ mobilization. Type of data set: functional, cell-based, HL-60.

Data set [6] concerns the target T4, fMet-Leu-Phe receptor (Homo sapiens) (UniProt P21462).
T4 sequence (whole entry): T2 sequence (P21462 whole entry)
Nature of the data set: Agonist activity at FPR1 (unknown origin) transfected in human HL60 cells assessed as induction of Ca2+ mobilization relative to fMLF. It is filed as functional, cell-based. The conditions noted are these: HL-60. In short, it runs like this: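 Same Fluo-4 Ca2+ flux in transfected HL-60 cells. The peak fluorescence change over baseline was normalized to 5 nM fMLF for FPR1 cells and to 5 nM WKYMVm for FPR2 and FPR3 cells, each taken as 100%. Efficacy was read from 5–6 point dose-response curves.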

Molecules are shown by their SMILES. pEC50: −log10 of the molar value.

One may read the pEC50 as −log10 of the EC50, conventionally taken in molar units. For `COc1cccc(Cc2cc(-c3ccc(F)cc3)nn(CC(=O)Nc3ccc(F)cc3)c2=O)c1`, the pEC50 in data set [1], in data set [3], in data set [4] and in data set [5] was less than 4.30 in each case. Moreover, in data set [2], the Activity result is reported as “Non-toxic”.
Turning to `Cc1cc(NC(=O)c2ccc(Br)cc2)c(=O)n(CC(=O)Nc2ccc(Br)cc2)n1`, the pEC50 in data set [1], in data set [3], in data set [4] and in data set [5] was less than 4.30 each time. Besides, the Activity entry in data set [2] was “Non-toxic”.
Consider `COc1cccc(Cc2cc(-c3ccc(Cl)cc3)nn(CC(=O)Nc3ccc(F)cc3)c2=O)c1`, for which the pEC50 in data set [1], in data set [3], in data set [4] and in data set [5] was less than 4.30 throughout. In addition, the Activity entry in data set [2] is listed as “Non-toxic”.
As for `Cc1cc(Cc2cccc3ccccc23)c(=O)n(CC(=O)Nc2ccc(Br)cc2)n1`, the pEC50 in data set [1] was less than 4.30; in data set [3], less than 4.30; in data set [4], 4.86; in data set [5], less than 4.30. Also, the Activity result in data set [2] is listed as “Non-toxic”. Also, the Efficacy in data set [6] was determined as 20%.
For `COc1cccc(Cc2cc(-c3cccs3)nn(CC(=O)Nc3ccc4c(c3)OCO4)c2=O)c1`, the pEC50 in data set [1], in data set [3], in data set [4] and in data set [5] was less than 4.30 throughout. Besides, the Activity result in data set [2] is recorded as “Non-toxic”.
In the case of `COc1ccc(Cc2cc(-c3ccc(C)cc3)nn(CC(=O)Nc3ccc(Br)cc3)c2=O)cc1`, the pEC50 in data set [1], in data set [3], in data set [4] and in data set [5] was less than 4.30 throughout. For the same molecule, in data set [2], the Activity result is on record as “Non-toxic”.
In the case of `COc1ccc(-c2cc(Cc3cccc(OC)c3)c(=O)n(CC(=O)Nc3ccc4c(c3)OCO4)n2)cc1`, the negative-log EC50 (pEC50) in data set [1], in data set [3], in data set [4] and in data set [5] was less than 4.30 in each case. Moreover, the Activity entry in data set [2] is given as “Non-toxic”.
On to `COc1ccc(Cc2cc(Cc3ccccc3)nn(CC(=O)Nc3ccc(Br)cc3)c2=O)cc1`, for which the pEC50 in data set [1], in data set [3], in data set [4] and in data set [5] was less than 4.30 each time. Further, the Activity entry in data set [2] was “Non-toxic”.
As for `COc1ccc(Cc2cc(-c3cccs3)nn(CC(=O)Nc3ccc(Br)cc3)c2=O)cc1`, the negative-log EC50 (pEC50) in data set [1], in data set [3], in data set [4] and in data set [5] was less than 4.30 each time. The Activity result in data set [2] is “Non-toxic”.
As to `Cc1cc(Cc2cccc(Br)c2)c(=O)n(CC(=O)Nc2ccc(Br)cc2)n1`, the pEC50 in data set [1], in data set [3], in data set [4] and in data set [5] was less than 4.30 throughout. The Activity entry in data set [2] is on record as “Non-toxic”.
On to `COc1ccc(Cc2cc(-c3ccc(Cl)cc3)nn(CC(=O)Nc3ccc(Br)cc3)c2=O)cc1`, for which the pEC50 in data set [1], in data set [3], in data set [4] and in data set [5] was less than 4.30 each time. Besides, in data set [2], the Activity result is given as “Non-toxic”.
Take `COc1cccc(Cc2cc(-c3ccc(C)cc3)nn(CC(=O)Nc3ccc(F)cc3)c2=O)c1`: the pEC50 in data set [1], in data set [3], in data set [4] and in data set [5] was less than 4.30 each time. In addition, the Activity entry in data set [2] is reported as “Non-toxic”.
Turning to `COc1cccc(Cc2cc(-c3ccc(C)cc3)nn(CC(=O)Nc3ccc4c(c3)OCO4)c2=O)c1`, the pEC50 in data set [1], in data set [3], in data set [4] and in data set [5] was less than 4.30 each time. Moreover, in data set [2], the Activity entry is “Non-toxic”.
As for `COc1cccc(Cc2cc(-c3cccs3)nn(CC(=O)Nc3ccc(F)cc3)c2=O)c1`, the pEC50 in data set [1], in data set [3], in data set [4] and in data set [5] was less than 4.30 throughout. Moreover, the Activity result in data set [2] is reported as “Non-toxic”.
For the molecule `Cc1cc(Cc2ccccc2)c(=O)n(CC(=O)Nc2ccc(F)cc2)n1`, the pEC50 in data set [1], in data set [3], in data set [4] and in data set [5] was less than 4.30 throughout. Also, the Activity result in data set [2] was “Non-toxic”.
In the case of `COc1cccc(Cc2cc(-c3ccccc3)nn(CC(=O)Nc3ccc(F)cc3)c2=O)c1`, the negative logarithm of the EC50 (pEC50) in data set [1], in data set [3], in data set [4] and in data set [5] was less than 4.30 in each case. The Activity result in data set [2] is recorded as “Non-toxic”.
For `Cc1cc(Cc2ccc(C#N)cc2)c(=O)n(CC(=O)Nc2ccc(Br)cc2)n1`, the negative logarithm of the EC50 (pEC50) in data set [1], in data set [3], in data set [4] and in data set [5] was less than 4.30 in each case. Also, the Activity entry in data set [2] is on record as “Non-toxic”.
For the molecule `COc1cccc(Cc2cc(-c3ccccc3)nn(CC(=O)Nc3ccc4c(c3)OCO4)c2=O)c1`, the pEC50 in data set [1], in data set [3], in data set [4] and in data set [5] was less than 4.30 each time. For the same molecule, the Activity result in data set [2] was “Non-toxic”.
For the molecule `Cc1cc(Cc2ccc(C(F)(F)F)cc2)c(=O)n(CC(=O)Nc2ccc(Br)cc2)n1`, the negative-log EC50 (pEC50) in data set [1], in data set [3], in data set [4] and in data set [5] was less than 4.30 throughout. Also, the Activity entry in data set [2] is given as “Non-toxic”.
Regarding `COc1cc(Cc2cc(C)nn(CC(=O)Nc3ccc(Br)cc3)c2=O)cc(OC)c1`, the pEC50 in data set [1], in data set [3], in data set [4] and in data set [5] was less than 4.30 each time. In data set [2], the Activity entry is “Non-toxic”.
In the case of `COc1ccc(-c2cc(Cc3cccc(OC)c3)c(=O)n(CC(=O)Nc3ccc(F)cc3)n2)cc1`, the pEC50 in data set [1], in data set [3], in data set [4] and in data set [5] was less than 4.30 throughout. For the same molecule, in data set [2], the Activity entry is on record as “Non-toxic”.
As to `COc1ccc(Cc2cc(-c3ccc(OC)cc3)nn(CC(=O)Nc3ccc(Br)cc3)c2=O)cc1`, the pEC50 in data set [1], in data set [3], in data set [4] and in data set [5] was less than 4.30 throughout. Besides, in data set [2], the Activity result is recorded as “Non-toxic”.
Consider `Cc1ccc(=O)n(CC(=O)Nc2ccc(I)cc2)n1`, for which the pEC50 in data set [1], in data set [3], in data set [4] and in data set [5] was less than 4.30 throughout. Moreover, in data set [2], the Activity entry is “Non-toxic”.
Consider `COc1cccc(Cc2cc(-c3ccc(Cl)cc3)nn(CC(=O)Nc3ccc4c(c3)OCO4)c2=O)c1`, for which the negative-log EC50 (pEC50) in data set [1], in data set [3], in data set [4] and in data set [5] was less than 4.30 each time. For the same molecule, the Activity entry in data set [2] was “Non-toxic”.
As to `CC1=NN(CC(=O)Nc2ccc(I)cc2)C(=O)CC1`, the pEC50 in data set [1], in data set [3], in data set [4] and in data set [5] was less than 4.30 in each case. For the same molecule, the Activity result in data set [2] was “Non-toxic”.
`COc1cccc(Cc2cc(-c3ccc(F)cc3)nn(CC(=O)Nc3ccc4c(c3)OCO4)c2=O)c1`: the pEC50 in data set [1], in data set [3], in data set [4] and in data set [5] was less than 4.30 each time. The Activity result in data set [2] is “Non-toxic”.
Consider `COc1ccc(Cc2cc(-c3ccc(F)cc3)nn(CC(=O)Nc3ccc(Br)cc3)c2=O)cc1`, for which the pEC50 in data set [1], in data set [3], in data set [4] and in data set [5] was less than 4.30 in each case. In addition, in data set [2], the Activity result was “Non-toxic”.

These data come from ChEMBL document CHEMBL2390925, “Further studies on 2-arylacetamide pyridazin-3(2H)-ones: design, synthesis and evaluation of 4,6-disubstituted analogs as formyl peptide receptors (FPRs) agonists” (Eur J Med Chem, 2013).
